In brackets after ≈: the same amount, converted by molar mass.
Tested on: Mycobacterium tuberculosis
Test: Antimycobacterial activity against Mycobacterium tuberculosis H37Rv assessed as inhibition of bacterial growth for 5 weeks by spot culture growth inhibition assay
Format: functional
Settings: 840 h
Method in brief: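 M. tuberculosis H37Rv grown shaking at 37 °C in 7H9 with 0.5% glycerol, 10% OADC and 0.025% Tween 80 to OD 1, then diluted 1:100 and 2 µL spotted. Wells hold 7H10 agar with 0.5% glycerol and 10% OADC plus compound, two-fold serial dilutions in DMSO from 150 μg mL-1. Plates used within 24 h. Incubated 37 °C for five weeks, then MIC90 recorded.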

For `CC(C)Oc1ccc(-c2nn(-c3ccc(Cl)cc3)cc2Cn2ccnc2)cc1`, the MIC90 was 15.3 µM (≈ 6.01 µg/mL).
